From PubChem BioAssay
Calls of active or inactive are those of the source.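 Rule for the calls, unless noted: active = potentiation averaged over duplicate wells exceeding buffer-only control mean by more than 3 SD; inactive = the rest.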

Tests used:
[1] = thallium flux activation in parental CHO cells, counter-screen for KCNQ1 potentiator project (AID 493006;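 active = duplicate-averaged activation above buffer control mean plus 5 SD of those controls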;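 for activation: fluorescence ratio of max minus min over baseline after K+ and Tl+ depolarization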); conditions: parental CHO-K1 cells, FluxOR thallium flux, at 10 µM; stronger effect = higher value
In short: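 Assay system: parental CHO-K1 cells lacking KCNQ1, loaded with FluxOR thallium dye; timing: dye 90 min RT, compound 20 min RT; signal: kinetic thallium-flux fluorescence; repeats: duplicate wells per compound, percent values averaged; benchmarks: buffer and R-L3 controls; reagent: Potassium/thallium depolarization pulse; read-out: fluorescence change ratio scaled 0% buffer, 100% R-L3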

[2] = target: Potassium voltage-gated channel subfamily KQT member 1 (Homo sapiens) (UniProt P51787); assay: KCNQ1 potassium channel potentiators, confirmation, FluxOR thallium flux, CHO cells, duplicates (AID 493007); conditions: KCNQ1 cell line, FluxOR thallium flux fluorescence, at 10 µM; stronger effect = higher value, % of reference activator effect, buffer zero;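 for outcome: cells depolarized by a potassium plus thallium sulfate stimulus after compound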
In short: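 material = CHO cells stably expressing the KCNQ1 potassium channel | repeats = duplicate wells per compound | measure = percent activation between buffer and R-L3 responses | signal = FluxOR thallium-flux fluorescence, kinetic read | schedule = FluxOR dye loading 90 min, compound exposure 20 min, room temperature | control set = buffer and R-L3 controls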

[3] = target: Potassium voltage-gated channel subfamily KQT member 2 (Rattus norvegicus) (UniProt O88943); assay: rat KCNQ2 channel potentiation, selectivity assay for KCNQ1 potentiator project, KCNQ2-CHO-K1 cells (AID 493009;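 active = mean duplicate potentiation above the buffer control mean plus 5 SD of buffer wells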;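 note: assay conditions were tuned for KCNQ1 rather than KCNQ2 modulators; signal is max minus min fluorescence divided by baseline after thallium stimulus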); conditions: FluxOR thallium flux fluorescence, at 10 µM; stronger effect = higher value, scaled: buffer 0, activator control 100
[4] = target: Potassium voltage-gated channel subfamily KQT member 1 (Homo sapiens) (UniProt P51787); assay: KCNQ1 channel current potentiators, confirmation, orthogonal assay for KCNQ1 potentiator project, IonWorks patch clamp, KCNQ1-CHO cells (AID 493184;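 active = current rise at least 3 SD above the untreated control mean in each of two repeat wells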); conditions: automated patch clamp current, at 10 µM; stronger effect = higher value
In short: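 Assay system – CHO cells carrying KCNQ1 · Medium – pH 7.4 external bath · Probe or stimulus – depolarizing pulse to +40 mV from -90 mV · Compound dosing – one dose, 10 µM final · Measured by – automated perforated-patch electrophysiology · Measure – % potentiation of steady-state current relative to pre-compound · Repeats – two replicates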

Potassium voltage-gated channel subfamily KQT member 1 (Homo sapiens), sequence (P51787 whole entry, looked up): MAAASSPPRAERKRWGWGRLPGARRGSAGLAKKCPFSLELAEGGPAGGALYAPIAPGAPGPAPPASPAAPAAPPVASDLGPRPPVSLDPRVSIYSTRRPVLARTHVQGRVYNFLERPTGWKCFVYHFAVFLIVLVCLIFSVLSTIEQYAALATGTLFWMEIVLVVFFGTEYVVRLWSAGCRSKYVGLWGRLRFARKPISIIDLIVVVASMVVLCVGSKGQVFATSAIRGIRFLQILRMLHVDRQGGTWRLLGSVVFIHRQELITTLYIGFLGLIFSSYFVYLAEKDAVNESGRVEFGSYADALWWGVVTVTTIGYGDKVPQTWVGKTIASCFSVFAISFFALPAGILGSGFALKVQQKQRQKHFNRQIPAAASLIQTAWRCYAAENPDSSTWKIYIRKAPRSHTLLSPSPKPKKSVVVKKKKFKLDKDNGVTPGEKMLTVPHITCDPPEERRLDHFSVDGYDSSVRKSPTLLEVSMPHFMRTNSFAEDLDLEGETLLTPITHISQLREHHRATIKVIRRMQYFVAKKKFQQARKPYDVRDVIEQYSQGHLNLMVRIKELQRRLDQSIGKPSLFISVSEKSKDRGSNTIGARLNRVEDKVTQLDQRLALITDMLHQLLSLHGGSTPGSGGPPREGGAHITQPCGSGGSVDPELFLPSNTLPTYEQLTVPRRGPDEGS
Potassium voltage-gated channel subfamily KQT member 2 (Rattus norvegicus), sequence (O88943 whole entry, looked up): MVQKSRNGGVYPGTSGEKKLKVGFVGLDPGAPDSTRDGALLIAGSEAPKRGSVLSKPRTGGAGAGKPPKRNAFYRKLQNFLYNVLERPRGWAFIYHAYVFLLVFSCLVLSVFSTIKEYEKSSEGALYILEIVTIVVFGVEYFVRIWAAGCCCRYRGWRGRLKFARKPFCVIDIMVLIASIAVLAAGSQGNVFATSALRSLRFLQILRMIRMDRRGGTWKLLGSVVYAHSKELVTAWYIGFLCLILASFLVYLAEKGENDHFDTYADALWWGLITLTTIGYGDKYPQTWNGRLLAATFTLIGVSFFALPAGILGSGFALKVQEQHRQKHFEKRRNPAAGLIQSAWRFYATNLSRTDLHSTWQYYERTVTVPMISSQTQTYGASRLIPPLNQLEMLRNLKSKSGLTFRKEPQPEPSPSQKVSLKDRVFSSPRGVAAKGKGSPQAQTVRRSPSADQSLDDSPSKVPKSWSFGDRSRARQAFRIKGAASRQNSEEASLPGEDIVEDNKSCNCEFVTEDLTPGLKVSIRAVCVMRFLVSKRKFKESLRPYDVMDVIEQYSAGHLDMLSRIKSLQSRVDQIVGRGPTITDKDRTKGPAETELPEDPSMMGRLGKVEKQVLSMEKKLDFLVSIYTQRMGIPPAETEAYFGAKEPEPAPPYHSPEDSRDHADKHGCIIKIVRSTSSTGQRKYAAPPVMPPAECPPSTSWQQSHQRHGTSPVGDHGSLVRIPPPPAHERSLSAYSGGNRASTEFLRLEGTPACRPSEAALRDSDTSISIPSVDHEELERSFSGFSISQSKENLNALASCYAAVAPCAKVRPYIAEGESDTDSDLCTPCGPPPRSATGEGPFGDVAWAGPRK

Row | SMILES | activation [1] | potentiation [2] | potentiation [3] | outcome [4] | outcome [1] | outcome [2] | outcome [3]
1 | O=C1OCCC1Sc1nc2ccccc2c(=O)n1Cc1ccc(F)cc1 (stereo unspecified) | 158% (active) | 44% (active) | 169% (active) | inactive | – | – | –
2 | Cc1[nH]n(-c2ccc(F)cc2)c(=O)c1/C=N/c1sc2c(c1C#N)CCCC2 | 276% (active) | 85.5% (active) | 246% (active) | inactive | – | – | –
3 | O=C(c1ccc(Cl)cc1)c1c[nH]c(C(=O)C(Cl)(Cl)Cl)c1 | – | – | – | inactive | inactive | inactive | inactive
4 | CCc1ccc(NC(=O)CSc2nc3ccsc3c(=O)n2CCC(=O)O)cc1 | 148% (active) | 33% (active) | 172% (active) | inactive | – | – | –
5 | Cc1cccc2sc(N(CCCN(C)C)C(=O)CCS(=O)(=O)c3ccccc3)nc12 | – | – | – | inactive | inactive | inactive | inactive
6 | CN(c1ccccc1)S(=O)(=O)c1ccc(NC(=O)c2nc(S(C)(=O)=O)ncc2Cl)cc1 | – | – | – | inactive | inactive | inactive | inactive
7 | CCn1ncc(Cl)c1C(=O)NC(=S)Nc1ccccc1Br | 272% (active) | 200% (active) | 340% (active) | inactive | – | – | –
8 | COc1ccc(C)cc1NC(=O)C(=O)NNC(=O)COc1ccc(Cl)cc1 | 166% (active) | 195% (active) | 258% (active) | inactive | – | – | –
9 | Cn1c(SCc2ccc(C#N)cc2Cl)nc2ccccc21 | – | – | – | inactive | inactive | inactive | inactive
10 | COCCCNc1nc2ccccc2nc1NS(=O)(=O)c1cccs1 | – | – | – | inactive | inactive | inactive | inactive
11 | COC(=O)c1c(NS(=O)(=O)Cc2ccccc2)sc2c1CCCC2 | 196% (active) | 136% (active) | 186% (active) | inactive | – | – | –
12 | COc1ccc(-c2csc(NC(=S)NC(=O)c3cccs3)n2)cc1OC | – | 40% (active) | 216% (active) | inactive | inactive | – | –
13 | CC1(C)N=C(N)NC(Nc2cccc(Br)c2)=N1 | – | – | – | inactive | inactive | inactive | inactive
14 | COc1ccc2nc(/N=C/c3c(C)[nH]n(-c4ccc(C)cc4)c3=O)sc2c1 | 340% (active) | 273% (active) | 518% (active) | inactive | – | – | –
15 | Cc1ccc(NC(=S)N/N=C2/CCCCc3ccccc32)cc1 | 274% (active) | 324% (active) | 484% (active) | inactive | – | – | –
16 | Cc1cccc(C(=O)NC(=S)N(C)C2CCCCC2)c1 | 268% (active) | 72.5% (active) | 326% (active) | inactive | – | – | –
17 | S=C(Nc1ccc(Br)cc1)N1CCn2cccc2C1c1cccnc1 (stereo unspecified) | – | – | – | inactive | inactive | inactive | inactive
18 | CCc1ccc(NC(=O)C(=O)NNC(=O)c2cccc(OC)c2)cc1 | 269% (active) | 124% (active) | 339% (active) | inactive | – | – | –
19 | O=C1CN(c2nc(-c3cccs3)nc3sc4c(c23)CCCC4)CCN1 | 259% (active) | 415% (active) | 492% (active) | inactive | – | – | –
20 | COc1cccc2sc(Nc3nnc(-c4cccs4)o3)nc12 | 396% (active) | 250% (active) | 424% (active) | inactive | – | – | –

Row | SMILES | activation [1] | potentiation [2] | potentiation [3] | outcome [4] | outcome [1] | outcome [2] | outcome [3]
21 | CCOC(=O)Cn1nc(-c2ccc(F)cc2)cc(Cc2ccccc2)c1=O | – | – | – | inactive | inactive | inactive | inactive
22 | Cc1nonc1NC(=O)OC1CCCCC1 | – | – | – | inactive | inactive | inactive | inactive
23 | COCCn1c(=S)[nH]c2sc3c(c2c1=O)CCCC3 | 325% (active) | 106% (active) | 312% (active) | inactive | – | – | –
24 | COc1ccc(C2C(C(=O)c3ccccc3)=C(C)Nc3nc4ccccc4n32)cc1OC (stereo unspecified) | – | – | – | inactive | inactive | inactive | inactive
25 | CCN(c1ccccc1)S(=O)(=O)c1ccc(OC)c(OC)c1 | 167% (active) | 150% (active) | 162% (active) | inactive | – | – | –
26 | O=C(CSc1ccc2ccccc2n1)Nc1ccc(N2CCOCC2)cc1 | – | – | – | inactive | inactive | inactive | inactive
27 | Cc1ccc(C)c(NC(=S)NNC(=O)c2cc3c(s2)CCC(C)C3)c1 (stereo unspecified) | 192% (active) | 48.5% (active) | 237% (active) | inactive | – | – | –
28 | O=C1C=C(NCc2ccccc2)c2ccccc2C1=O | 140% (active) | 24% (active) | – | inactive | – | – | inactive
29 | CC(C)NC(=O)C1CCN(c2ccc(S(=O)(=O)N3CCOCC3)cc2Cl)CC1 | – | – | – | inactive | inactive | inactive | inactive
30 | Cc1ccc(S(=O)(=O)NCC(c2ccc3c(c2)OCO3)N2CCOCC2)cc1 (stereo unspecified) | – | – | – | inactive | inactive | inactive | inactive
31 | O=C(Nc1ccc(N2CCCCC2)cc1)c1cccnc1Cl | – | – | – | inactive | inactive | inactive | inactive
32 | Cc1c(Cl)cccc1NC(=O)Cn1c(CCC(=O)O)ccc1-c1ccccc1 | – | – | – | inactive | inactive | inactive | inactive
33 | Cc1ccc(O)c(C(=O)CC(=O)c2ccc(Cl)cc2)c1 | – | – | – | inactive | inactive | inactive | inactive
34 | CCc1ccc2nc(NC(=O)c3cc(C)on3)sc2c1 | 157% (active) | 55% (active) | 151% (active) | inactive | – | – | –
35 | CN(C(=S)NC(=O)c1ccccc1)C1CCCCC1 | 228% (active) | 29% (active) | 186% (active) | inactive | – | – | –
36 | CC1CCCN(c2ccc(C(=O)NCc3ccccc3)cn2)C1 (stereo unspecified) | 155% (active) | 26% (active) | 152% (active) | inactive | – | – | –
37 | COc1ccc2nc(N3C(=O)/C(=C/c4ccccc4)NC3=S)sc2c1 | 380% (active) | 204% (active) | 486% (active) | inactive | – | – | –
38 | Cc1ccc(OCC(=O)NC(=S)Nc2ccc(Br)cn2)cc1 | – | 19.5% (active) | – | inactive | inactive | – | inactive
39 | O=C(NC(=S)Nc1ccccc1N1CCCC1)c1ccco1 | 174% (active) | 21.5% (active) | 174% (active) | inactive | – | – | –
40 | O=C(CCC(=O)N1CCOc2ccc(Cl)cc21)NCCN1CCOCC1 | – | – | – | inactive | inactive | inactive | inactive

Row | SMILES | activation [1] | potentiation [2] | potentiation [3] | outcome [4] | outcome [1] | outcome [2] | outcome [3]
41 | CC(C)c1nc2n[nH]c(N)c2c2c1CCCC2 | – | – | – | inactive | inactive | inactive | inactive
42 | C=CCN(CC=C)C(=S)NC(=O)c1ccc(C)c(Br)c1 | 779% (active) | 270% (active) | 688% (active) | inactive | – | – | –
43 | Cc1ccc2nc(NC(=S)NC(=O)c3ccco3)sc2c1 | 360% (active) | 138% (active) | 325% (active) | inactive | – | – | –
44 | CC(C)(C)CC(C)(C)NCC(O)COCCOc1ccc(Br)cc1 (stereo unspecified) | – | – | – | inactive | inactive | inactive | inactive
45 | O=C(Nc1nnc(C2=COCCO2)o1)c1ccc(Br)cc1 | 142% (active) | 18% (active) | 169% (active) | inactive | – | – | –
46 | Cc1ccc(-c2csc3nc[nH]c(=S)c23)cc1C | 223% (active) | 56.5% (active) | 222% (active) | inactive | – | – | –
47 | Cc1ccc(OCCCC(=O)NCc2ccco2)c(C)c1 | – | – | – | inactive | inactive | inactive | inactive
48 | CCc1ccc(S(=O)(=O)NC(=S)NC2CCCCC2)cc1 | 330% (active) | 108% (active) | 312% (active) | inactive | – | – | –
49 | Cc1cc(Cl)ccc1OCc1n[nH]c(=S)n1C1CCCCC1 | 190% (active) | 129% (active) | 212% (active) | inactive | – | – | –
50 | COc1cc(OC)cc(C(=O)NC(=S)N2CCCCCC2)c1 | – | 48% (active) | 198% (active) | inactive | inactive | – | –
51 | O=C(NNC(=O)c1ccc2ccccc2c1O)c1cccs1 | – | – | – | inactive | inactive | inactive | inactive
52 | O=C1Nc2cc(C(=O)NCCCN3CCOCC3)ccc2S/C1=C/c1cccc(Cl)c1 | – | – | – | inactive | inactive | inactive | inactive
53 | Cc1ccc(-c2noc(CCC(=O)Nc3ccccc3N3CCN(C)CC3)n2)cc1 | – | – | – | inactive | inactive | inactive | inactive
54 | CCCCCCCC/C=C\CCCCCCCC(=O)O | 143% (active) | 51% (active) | – | inactive | – | – | inactive
55 | C/C(=N\NC(=O)c1cc2ccccc2cc1O)c1ccc(C)o1 | 238% (active) | 114% (active) | 264% (active) | inactive | – | – | –
56 | CCC(CC)C(=O)Nc1cc([N+](=O)[O-])ccc1Cl | – | – | – | inactive | inactive | inactive | inactive
57 | COc1ccc(C(=O)O/N=C(\N)Cc2ccc(Cl)cc2Cl)cc1OC | – | – | – | inactive | inactive | inactive | inactive
58 | S=c1[nH]cnc2scc(-c3ccc(Cl)cc3)c12 | 158% (active) | 47% (active) | 191% (active) | inactive | – | – | –
59 | CCOc1ccc(-n2cc(-c3ccccc3)c3c(=S)nc[nH]c32)cc1 | 337% (active) | 192% (active) | 389% (active) | inactive | – | – | –
